# Test results taken from ChEMBL document CHEMBL1152501, “Mannosylated saponins based on oleanolic and glycyrrhizic acids. Towards synthetic colloidal antigen delivery systems” (2009).
# Experiments:
# [1] = Immunostimulatory activity in C57BL/6 mouse BMDC assessed as increase in mean fluorescence intensity of MHC class2 expression at 10 ug relative to untreated control; type: functional
# In short: (§1)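 Bone marrow stem cells from C57Bl/6 J mice grown 6 days in IMDM with 5% FBS, penicillin/streptomycin, glutamax, 2-mercaptoethanol and 20 ng/ml GM-CSF, 37 °C, 5% CO2. Seeded at 5 × 10^5 cells/mL and pulsed with formulations holding 10 µg saponin (cholesterol/phosphatidylcholine film hydration); LPS 10 µg/mL positive control. After 48 h, flow cytometry gated on propidium iodide-negative CD11c+ cells. MFI divided by medium-only MFI. Run 1–3 times.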
# [2] = Immunostimulatory activity in C57BL/6 mouse BMDC assessed as increase in mean fluorescence intensity of CD86 expression at 10 ug relative to untreated control; type: functional; in short: as §1
SMILES,fold change (FC) [1],fold change (FC) [2]
CC1(C)CC[C@]2(C(=O)O)CC[C@]3(C)C(=CC[C@@H]4[C@@]5(C)CC[C@H](O[C@H]6O[C@H](CO)[C@@H](O)[C@H](O)[C@@H]6O[C@H]6O[C@H](CO)[C@@H](O)[C@H](O)[C@@H]6O[C@H]6O[C@H](CO)[C@@H](O)[C@H](O)[C@@H]6O)C(C)(C)[C@@H]5CC[C@]43C)[C@@H]2C1,1.1,0.8
CC1(C)CC[C@]2(C(=O)O)CC[C@]3(C)C(=CC[C@@H]4[C@@]5(C)CC[C@H](O[C@H]6O[C@H](CO)[C@@H](O)[C@H](O)[C@@H]6O[C@H]6O[C@H](CO)[C@@H](O)[C@H](O)[C@@H]6O)C(C)(C)[C@@H]5CC[C@]43C)[C@@H]2C1,1.6,1.2
COC(=O)[C@H]1O[C@@H](O[C@H]2CC[C@]3(C)[C@H]4C(=O)C=C5[C@@H]6C[C@@](C)(C(=O)O[C@@H]7O[C@H](CO)[C@@H](O)[C@H](O)[C@H]7O)CC[C@]6(C)CC[C@@]5(C)[C@]4(C)CC[C@H]3C2(C)C)[C@H](O[C@@H]2O[C@H](C(=O)O)[C@@H](O)[C@H](O)[C@H]2O)[C@@H](O)[C@@H]1O,1.3,1.3
CC1(C)CC[C@]2(C(=O)O[C@H]3O[C@H](CO[C@H]4O[C@H](CO)[C@@H](O)[C@H](O)[C@@H]4O)[C@@H](O)[C@H](O[C@H]4O[C@H](CO)[C@@H](O)[C@H](O)[C@@H]4O)[C@@H]3O)CC[C@]3(C)C(=CC[C@@H]4[C@@]5(C)CC[C@H](O[C@H]6O[C@H](CO[C@H]7O[C@H](CO)[C@@H](O)[C@H](O)[C@@H]7O)[C@@H](O)[C@H](O[C@H]7O[C@H](CO)[C@@H](O)[C@H](O)[C@@H]7O)[C@@H]6O)C(C)(C)[C@@H]5CC[C@]43C)[C@@H]2C1,1.3,2
COC(=O)[C@H]1O[C@@H](O[C@H]2[C@H](O[C@H]3CC[C@]4(C)[C@H]5C(=O)C=C6[C@@H]7C[C@@](C)(C(=O)O)CC[C@]7(C)CC[C@@]6(C)[C@]5(C)CC[C@H]4C3(C)C)O[C@H](C(=O)OC)[C@@H](O)[C@@H]2O)[C@H](O)[C@@H](O)[C@@H]1O,1.1,0.9
COC(=O)[C@H]1O[C@@H](O[C@H]2CC[C@]3(C)[C@H]4C(=O)C=C5[C@@H]6C[C@@](C)(C(=O)O)CC[C@]6(C)CC[C@@]5(C)[C@]4(C)CC[C@H]3C2(C)C)[C@H](O[C@@H]2O[C@H](C(=O)O)[C@@H](O)[C@H](O)[C@H]2O)[C@@H](O)[C@@H]1O,1.5,0.9
COC(=O)[C@H]1O[C@@H](O[C@H]2[C@H](O[C@H]3CC[C@]4(C)[C@H]5C(=O)C=C6[C@@H]7C[C@@](C)(C(=O)O)CC[C@]7(C)CC[C@@]6(C)[C@]5(C)CC[C@H]4C3(C)C)O[C@H](C(=O)O)[C@@H](O)[C@@H]2O)[C@H](O)[C@@H](O)[C@@H]1O,1.4,0.9
COC(=O)[C@H]1O[C@@H](O[C@H]2[C@H](O[C@H]3CC[C@]4(C)[C@H]5C(=O)C=C6[C@@H]7C[C@@](C)(C(=O)O[C@@H]8O[C@H](CO)[C@@H](O)[C@H](O)[C@H]8O)CC[C@]7(C)CC[C@@]6(C)[C@]5(C)CC[C@H]4C3(C)C)O[C@H](C(=O)O)[C@@H](O)[C@@H]2O)[C@H](O)[C@@H](O)[C@@H]1O,1.1,1
CC1(C)CC[C@]2(C(=O)O[C@H]3O[C@H](CO)[C@@H](O)[C@H](O)[C@@H]3O[C@H]3O[C@H](CO)[C@@H](O)[C@H](O)[C@@H]3O[C@H]3O[C@H](CO)[C@@H](O)[C@H](O)[C@@H]3O)CC[C@]3(C)C(=CC[C@@H]4[C@@]5(C)CC[C@H](O[C@H]6O[C@H](CO)[C@@H](O)[C@H](O)[C@@H]6O[C@H]6O[C@H](CO)[C@@H](O)[C@H](O)[C@@H]6O[C@H]6O[C@H](CO)[C@@H](O)[C@H](O)[C@@H]6O)C(C)(C)[C@@H]5CC[C@]43C)[C@@H]2C1,1,0.9
